≈ marks a conversion by molar mass, not a printed value.
What was measured:
Format in all cases: functional
Staphylococcus aureus [1] = assay: Antibacterial activity against standard Staphylococcus aureus after 20 hrs by agar dilution method
How it was run: (§1)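 Agar dilution MIC. The inoculum came from a seed culture in Sensitivity test broth. A 5 µl portion of a cell suspension of about 10^6 CFU/ml was inoculated onto Sensitivity disk agar supplemented with 5% horse blood. Plates were incubated at 37 °C for 20 h, then MIC was read.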

Staphylococcus aureus [2] = assay: Antibacterial activity against susceptible Staphylococcus aureus after 20 hrs by agar dilution method; how it was run: as §1
Staphylococcus aureus [3] = assay: Antibacterial activity against ermA-constitutive resistant Staphylococcus aureus after 20 hrs by agar dilution method; how it was run: as §1
Staphylococcus aureus [4] = assay: Antibacterial activity against ermB-inducible resistant Staphylococcus aureus after 20 hrs by agar dilution method; how it was run: as §1
Staphylococcus aureus [5] = assay: Antibacterial activity against ermC-inducible resistant Staphylococcus aureus after 20 hrs by agar dilution method; how it was run: as §1
Streptococcus pneumoniae [6] = assay: Antibacterial activity against susceptible Streptococcus pneumoniae after 20 hrs by agar dilution method
How it was run: (§2)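 MIC by agar dilution. Strains grown on blood agar plates for seed culture. About 5 µl of a suspension of roughly 10^6 CFU/ml spotted onto Sensitivity disk agar with 5% horse blood. Plates incubated at 37 °C for 20 h, then MIC read.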

Streptococcus pneumoniae [7] = assay: Antibacterial activity against ermB-constitutive resistant Streptococcus pneumoniae after 20 hrs by agar dilution method
How it was run: (§3)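 Agar dilution MIC. Streptococcal strains were pre-cultured on blood agar plates. A 5 µl portion of a cell suspension of about 10^6 CFU/ml was inoculated onto Sensitivity disk agar supplemented with 5% horse blood. Plates were incubated at 37 °C for 20 h, then MIC was read.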

Streptococcus pneumoniae [8] = assay: Antibacterial activity against ermB-inducible resistant Streptococcus pneumoniae after 20 hrs by agar dilution method; how it was run: as §3
Streptococcus pneumoniae [9] = assay: Antibacterial activity against mefE efflux-resistant Streptococcus pneumoniae after 20 hrs by agar dilution method; how it was run: as §3
Streptococcus pyogenes [10] = assay: Antibacterial activity against ermB-constitutive resistant Streptococcus pyogenes after 20 hrs by agar dilution method; how it was run: as §3
Streptococcus pyogenes [11] = assay: Antibacterial activity against mefE efflux-resistant Streptococcus pyogenes after 20 hrs by agar dilution method; how it was run: as §3
Moraxella catarrhalis = assay: Antibacterial activity against standard Moraxella catarrhalis after 20 hrs by agar dilution method; how it was run: as §2
Haemophilus influenzae [12] = assay: Antibacterial activity against standard Haemophilus influenzae after 20 hrs by agar dilution method; how it was run: as §2
Haemophilus influenzae [13] = assay: Antibacterial activity against susceptible Haemophilus influenzae after 20 hrs by agar dilution method; how it was run: as §2
Streptococcus pyogenes [14] = assay: Antibacterial activity against standard Streptococcus pyogenes after 20 hrs by agar dilution method; how it was run: as §2

SMILES | MIC (Staphylococcus aureus [1]) | MIC (Staphylococcus aureus [2]) | MIC (Staphylococcus aureus [3]) | MIC (Staphylococcus aureus [4]) | MIC (Staphylococcus aureus [5]) | MIC (Streptococcus pneumoniae [6]) | MIC (Streptococcus pneumoniae [7]) | MIC (Streptococcus pneumoniae [8]) | MIC (Streptococcus pneumoniae [9]) | MIC (Streptococcus pyogenes [10]) | MIC (Streptococcus pyogenes [11]) | MIC (Moraxella catarrhalis) | MIC (Haemophilus influenzae [12]) | MIC (Haemophilus influenzae [13]) | MIC (Streptococcus pyogenes [14])
CCC(=O)O[C@@H]1CC(=O)O[C@H](C)C[C@H](O)[C@H](N(C)CCCc2ccncc2)/C=C/[C@H](OC(C)=O)[C@H](C)C[C@H](CC=O)[C@H](O[C@@H]2O[C@H](C)[C@@H](O[C@H]3C[C@@](C)(O)[C@@H](OC(=O)CC)[C@H](C)O3)[C@H](N(C)C)[C@H]2O)[C@H]1OC | 0.2 µg/mL (≈ 0.196 µM) | 0.2 µg/mL (≈ 0.196 µM) | > 100 µg/mL | 0.2 µg/mL (≈ 0.196 µM) | 0.39 µg/mL (≈ 0.382 µM) | 0.05 µg/mL (≈ 0.0489 µM) | > 100 µg/mL | > 100 µg/mL | 0.1 µg/mL (≈ 0.0978 µM) | > 100 µg/mL | 0.1 µg/mL (≈ 0.0978 µM) | 0.78 µg/mL (≈ 0.763 µM) | 1.56 µg/mL (≈ 1.53 µM) | 12.5 µg/mL (≈ 12.2 µM) | 
CCC(=O)O[C@@H]1CC(=O)O[C@H](C)C[C@H](O)[C@H](N(C)CCc2ccccc2)/C=C/[C@H](OC(C)=O)[C@H](C)C[C@H](CC=O)[C@H](O[C@@H]2O[C@H](C)[C@@H](O[C@H]3C[C@@](C)(O)[C@@H](OC(=O)CC)[C@H](C)O3)[C@H](N(C)C)[C@H]2O)[C@H]1OC | 0.39 µg/mL (≈ 0.387 µM) | 0.39 µg/mL (≈ 0.387 µM) | > 100 µg/mL | 0.78 µg/mL (≈ 0.774 µM) | 0.39 µg/mL (≈ 0.387 µM) | 0.1 µg/mL (≈ 0.0993 µM) | > 100 µg/mL | 25 µg/mL (≈ 24.8 µM) | 0.1 µg/mL (≈ 0.0993 µM) | > 100 µg/mL | 0.2 µg/mL (≈ 0.199 µM) | 0.39 µg/mL (≈ 0.387 µM) | 1.56 µg/mL (≈ 1.55 µM) | 25 µg/mL (≈ 24.8 µM) | 
CCC(=O)O[C@@H]1CC(=O)O[C@H](C)C[C@H](O)[C@H](N(C)CCCCCc2ccccc2)/C=C/[C@H](OC(C)=O)[C@H](C)C[C@H](CC=O)[C@H](O[C@@H]2O[C@H](C)[C@@H](O[C@H]3C[C@@](C)(O)[C@@H](OC(=O)CC)[C@H](C)O3)[C@H](N(C)C)[C@H]2O)[C@H]1OC | 0.39 µg/mL (≈ 0.372 µM) | 0.39 µg/mL (≈ 0.372 µM) | > 100 µg/mL | 0.78 µg/mL (≈ 0.743 µM) | 0.39 µg/mL (≈ 0.372 µM) | 0.1 µg/mL (≈ 0.0953 µM) | 100 µg/mL (≈ 95.3 µM) | 12.5 µg/mL (≈ 11.9 µM) | 0.2 µg/mL (≈ 0.191 µM) | 25 µg/mL (≈ 23.8 µM) | 0.2 µg/mL (≈ 0.191 µM) | 0.39 µg/mL (≈ 0.372 µM) | 3.13 µg/mL (≈ 2.98 µM) | 25 µg/mL (≈ 23.8 µM) | 
CCC(=O)O[C@@H]1CC(=O)O[C@H](C)C[C@H](O)[C@H](N(C)CCCc2ccccc2)/C=C/[C@H](OC(C)=O)[C@H](C)C[C@H](CC=O)[C@H](O[C@@H]2O[C@H](C)[C@@H](O[C@H]3C[C@@](C)(O)[C@@H](OC(=O)CC)[C@H](C)O3)[C@H](N(C)C)[C@H]2O)[C@H]1OC | 0.2 µg/mL (≈ 0.196 µM) | 0.2 µg/mL (≈ 0.196 µM) | > 100 µg/mL | 0.2 µg/mL (≈ 0.196 µM) | 0.2 µg/mL (≈ 0.196 µM) | 0.05 µg/mL (≈ 0.049 µM) | > 100 µg/mL | 12.5 µg/mL (≈ 12.2 µM) | 0.1 µg/mL (≈ 0.0979 µM) | 100 µg/mL (≈ 97.9 µM) | 0.1 µg/mL (≈ 0.0979 µM) | 0.39 µg/mL (≈ 0.382 µM) | 1.56 µg/mL (≈ 1.53 µM) | 25 µg/mL (≈ 24.5 µM) | 
CCC(=O)O[C@@H]1CC(=O)O[C@H](C)C[C@H](O)[C@H](N(C)CCCc2ccncc2)/C=C/[C@H](OC(C)=O)[C@H](C)C[C@H](CC=O)[C@H](O[C@@H]2O[C@H](C)[C@@H](O)[C@H](N(C)C)[C@H]2O)[C@H]1OC | 0.78 µg/mL (≈ 0.949 µM) | 1.56 µg/mL (≈ 1.9 µM) | > 100 µg/mL | 1.56 µg/mL (≈ 1.9 µM) | 1.56 µg/mL (≈ 1.9 µM) | 0.39 µg/mL (≈ 0.474 µM) | > 100 µg/mL | > 100 µg/mL | 1.56 µg/mL (≈ 1.9 µM) | > 100 µg/mL | 6.25 µg/mL (≈ 7.6 µM) | 0.1 µg/mL (≈ 0.122 µM) | 0.39 µg/mL (≈ 0.474 µM) | 3.13 µg/mL (≈ 3.81 µM) | 
CCC(=O)O[C@@H]1CC(=O)O[C@H](C)C[C@H](O)[C@H](N(C)CCCCc2ccccc2)/C=C/[C@H](OC(C)=O)[C@H](C)C[C@H](CC=O)[C@H](O[C@@H]2O[C@H](C)[C@@H](O[C@H]3C[C@@](C)(O)[C@@H](OC(=O)CC)[C@H](C)O3)[C@H](N(C)C)[C@H]2O)[C@H]1OC | 0.39 µg/mL (≈ 0.377 µM) | 0.39 µg/mL (≈ 0.377 µM) | > 100 µg/mL | 1.56 µg/mL (≈ 1.51 µM) | 0.78 µg/mL (≈ 0.753 µM) | 0.05 µg/mL (≈ 0.0483 µM) | > 100 µg/mL | 12.5 µg/mL (≈ 12.1 µM) | 0.2 µg/mL (≈ 0.193 µM) | 100 µg/mL (≈ 96.6 µM) | 0.2 µg/mL (≈ 0.193 µM) | 0.78 µg/mL (≈ 0.753 µM) | 3.13 µg/mL (≈ 3.02 µM) | 25 µg/mL (≈ 24.1 µM) | 
CCC(=O)O[C@@H]1CC(=O)O[C@H](C)C[C@@H]2OC(=O)N(Cc3ccccc3)[C@@H]2/C=C/[C@H](OC(C)=O)[C@H](C)C[C@H](CC=O)[C@H](O[C@@H]2O[C@H](C)[C@@H](O[C@H]3C[C@@](C)(O)[C@@H](OC(=O)CC)[C@H](C)O3)[C@H](N(C)C)[C@H]2O)[C@H]1OC | 0.39 µg/mL (≈ 0.388 µM) | 0.39 µg/mL (≈ 0.388 µM) | > 100 µg/mL | 0.39 µg/mL (≈ 0.388 µM) | 0.78 µg/mL (≈ 0.776 µM) | 0.2 µg/mL (≈ 0.199 µM) | > 100 µg/mL | 100 µg/mL (≈ 99.5 µM) | 0.2 µg/mL (≈ 0.199 µM) | > 100 µg/mL | 0.2 µg/mL (≈ 0.199 µM) | 1.56 µg/mL (≈ 1.55 µM) | 3.13 µg/mL (≈ 3.11 µM) | 25 µg/mL (≈ 24.9 µM) | 
CCC(=O)O[C@@H]1CC(=O)O[C@H](C)C[C@@H]2OC(=O)N(CCc3ccccc3)[C@@H]2/C=C/[C@H](OC(C)=O)[C@H](C)C[C@H](CC=O)[C@H](O[C@@H]2O[C@H](C)[C@@H](O[C@H]3C[C@@](C)(O)[C@@H](OC(=O)CC)[C@H](C)O3)[C@H](N(C)C)[C@H]2O)[C@H]1OC | 0.78 µg/mL (≈ 0.765 µM) | 0.39 µg/mL (≈ 0.383 µM) | > 100 µg/mL | 6.25 µg/mL (≈ 6.13 µM) | 1.56 µg/mL (≈ 1.53 µM) | 0.2 µg/mL (≈ 0.196 µM) | > 100 µg/mL | 50 µg/mL (≈ 49.1 µM) | 0.2 µg/mL (≈ 0.196 µM) | > 100 µg/mL | 0.1 µg/mL (≈ 0.0981 µM) | 0.78 µg/mL (≈ 0.765 µM) | 3.13 µg/mL (≈ 3.07 µM) | 25 µg/mL (≈ 24.5 µM) | 
CCC(=O)O[C@@H]1CC(=O)O[C@H](C)C[C@H](O)[C@H](N(C)CCCn2cnc(-c3cccnc3)c2)/C=C/[C@H](OC(C)=O)[C@H](C)C[C@H](CC=O)[C@H](O[C@@H]2O[C@H](C)[C@@H](O[C@H]3C[C@@](C)(O)[C@@H](OC(=O)CC)[C@H](C)O3)[C@H](N(C)C)[C@H]2O)[C@H]1OC | 0.39 µg/mL (≈ 0.358 µM) | 0.2 µg/mL (≈ 0.184 µM) | > 100 µg/mL | 0.39 µg/mL (≈ 0.358 µM) | 0.39 µg/mL (≈ 0.358 µM) | 0.06 µg/mL (≈ 0.0551 µM) | > 100 µg/mL | 100 µg/mL (≈ 91.9 µM) | 0.1 µg/mL (≈ 0.0919 µM) | > 100 µg/mL | 0.2 µg/mL (≈ 0.184 µM) | 1.56 µg/mL (≈ 1.43 µM) | 1.56 µg/mL (≈ 1.43 µM) | 25 µg/mL (≈ 23 µM) | 0.1 µg/mL (≈ 0.0919 µM)
CC[C@H]1OC(=O)[C@H](C)[C@@H](O[C@H]2C[C@@](C)(OC)[C@@H](O)[C@H](C)O2)[C@H](C)[C@@H](O[C@@H]2O[C@H](C)C[C@H](N(C)C)[C@H]2O)[C@](C)(OC)C[C@@H](C)C(=O)[C@H](C)[C@@H](O)[C@]1(C)O [CLARITHROMYCIN] | 0.1 µg/mL (≈ 0.134 µM) | 0.1 µg/mL (≈ 0.134 µM) | > 100 µg/mL | > 100 µg/mL | 1.56 µg/mL (≈ 2.09 µM) | 0.025 µg/mL (≈ 0.0334 µM) | > 100 µg/mL | > 100 µg/mL | 0.78 µg/mL (≈ 1.04 µM) | > 100 µg/mL | 3.13 µg/mL (≈ 4.18 µM) | 0.1 µg/mL (≈ 0.134 µM) | 1.56 µg/mL (≈ 2.09 µM) | 6.25 µg/mL (≈ 8.36 µM) | 

Reference: ChEMBL document CHEMBL1157144, “Novel 16-membered macrolides modified at C-12 and C-13 positions of midecamycin A1 and miokamycin. Part 1: Synthesis and evaluation of 12,13-carbamate and 12-arylalkylamino-13-hydroxy analogues” (2008)
